From ChEMBL document CHEMBL4613305, “Chiral Separation, X-ray Structure, and Biological Evaluation of a Potent and Reversible Dual Binding Site AChE Inhibitor” (ACS Med Chem Lett, 2020) come the findings set out here.

The target of data set [1] is T1, Acetylcholinesterase (Homo sapiens, UniProt P22303). Description: Mixed type inhibition of human AChE using acetylthiocholineiodide as substrate measured for every 30 sec for 5 mins by Ellman's method. Background: In Ellman's method for cholinesterases, released thiocholine reacts with DTNB.
T1 sequence (P22303 whole entry): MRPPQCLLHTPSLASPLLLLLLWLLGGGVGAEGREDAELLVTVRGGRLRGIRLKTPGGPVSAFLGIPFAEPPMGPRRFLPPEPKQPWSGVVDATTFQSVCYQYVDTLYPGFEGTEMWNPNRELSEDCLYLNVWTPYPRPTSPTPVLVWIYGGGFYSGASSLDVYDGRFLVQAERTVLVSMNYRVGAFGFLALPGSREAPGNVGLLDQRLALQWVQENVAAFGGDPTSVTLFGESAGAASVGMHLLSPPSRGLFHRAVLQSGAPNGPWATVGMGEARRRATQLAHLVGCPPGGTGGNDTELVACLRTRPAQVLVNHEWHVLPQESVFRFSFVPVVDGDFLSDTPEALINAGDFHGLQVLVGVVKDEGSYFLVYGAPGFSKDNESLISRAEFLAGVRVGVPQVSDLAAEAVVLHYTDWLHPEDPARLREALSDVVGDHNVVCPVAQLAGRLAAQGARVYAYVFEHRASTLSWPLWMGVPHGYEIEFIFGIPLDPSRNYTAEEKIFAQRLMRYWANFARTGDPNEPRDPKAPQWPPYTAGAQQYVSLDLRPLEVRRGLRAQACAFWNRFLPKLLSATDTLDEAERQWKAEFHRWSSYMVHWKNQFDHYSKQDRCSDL
The target in data set [2] is T2, Cholinesterase (Homo sapiens, UniProt P06276). Description: Inhibition of human BChE using butyrylthiocholineiodide as substrate measured for every 30 sec for 5 mins by Ellman's method. In short, it runs like this:
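Values are mean ± SEM of three independent experiments.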

Data set [3] has as its target T1, Acetylcholinesterase. Description: Inhibition of human AChE using acetylthiocholineiodide as substrate measured for every 30 sec for 5 mins by Ellman's method.
For data set [4], the target named is T2, Cholinesterase. Description: Inhibition of human BChE using butyrylthiocholineiodide as substrate at 10 uM measured for every 30 sec for 5 mins by Ellman's method relative to control. In short, it runs like this: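 Single-concentration test, reported as % inhibition at 10 μM. Values are mean ± SEM of three independent experiments.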
Data set [5] addresses Cholinesterases; ACHE & BCHE (Homo sapiens) (UniProt P06276+P22303). Nature of the data set: Selectivity index, ratio of IC50 for human BChE to IC50 for human AChE. It counts as protein assay.
The test system of another data set is MDCK-MDR1. Description: Cytotoxicity against MDCK-MDR1 cells assessed as cell viability incubated for 72 hrs by MTT assay relative to control. The class given is ADME, cell-based. Particulars: Canis lupus familiaris, MDCK-MDR1, 72 h.
Data set [6] can be described thus: Cytotoxicity against MDCK-MDR1 cells assessed as cell viability at 100 uM incubated for 24 hrs by MTT assay relative to control. The class given is ADME, cell-based, Canis lupus familiaris. Particulars: dog, read-out: Activity.
Data set [7] can be described thus: Efflux ratio of apparent permeability across basolateral to apical side to apical to basolateral side in MDCK-MDR1 cells at 75 uM incubated for 2 hrs by UV-spectroscopy. It counts as ADME, cell-based, Canis lupus familiaris. Particulars: dog. The method in brief: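 MDCK-MDR1 monolayers expressing the P-gp efflux system. Apparent permeability was measured in both directions, apical→basolateral and basolateral→apical. Efflux ratio calculated as Papp BL / Papp AP. Papp values are mean ± SEM of three independent experiments.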

The nature of data set [8]: Cytotoxicity against human HepG2 cells assessed as cell viability at 20 to 100 uM incubated for 2 hrs by MTT assay relative to control. The class given is cell-based. To be noted: read-out: Activity. In short, it runs like this: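 HepG2 human liver cancer cells were exposed to 20–100 μM for 2 h. Viability was read by MTT reduction, expressed as % of untreated control cells in DMEM. Values are mean ± SEM of six replicates. Difference from control was tested by Student's t test (p < 0.01).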
For orientation: Tetrazolium dyes change colour on reduction, which living cells bring about.

Data set [9] in a line: Apparent permeability across apical to basolateral side in MDCK-MDR1 cells at 75 uM incubated for 2 hrs by UV-spectroscopy. The class given is ADME, cell-based, Canis lupus familiaris. To be noted: dog. The method in brief:
(§1)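 MDCK-MDR1 monolayers expressing the P-gp efflux system. Apparent permeability (Papp) was measured in both directions: apical to basolateral, and basolateral to apical. Efflux ratio = Papp BL/Papp AP. Values are mean ± SEM of three independent experiments.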

Data set [10] is described as follows: Cytotoxicity against MDCK-MDR1 cells assessed as cell viability at 100 uM incubated for 72 hrs by MTT assay relative to control. It counts as ADME, cell-based, Canis lupus familiaris. To be noted: dog, read-out: Activity.
Data set [11] can be described thus: Apparent permeability across basolateral to apical side in MDCK-MDR1 cells at 75 uM incubated for 2 hrs by UV-spectroscopy. It counts as ADME, cell-based, Canis lupus familiaris. Particulars: dog. The method in brief: as §1
In data set [12] the target is T1, Acetylcholinesterase. Nature of the data set: Potency index, ratio of Ki of donepezil to Ki of compound for mixed type inhibition of human AChE using acetylthiocholineiodide as substrate measured for every 30 sec for 5 mins by Ellman's method.

Broadly, the Ki is the dissociation constant of the complex between target and ligand, obtained from inhibition or displacement. A higher Ki goes with a looser hold on the target. What is called IC50 is the concentration that inhibits the measured activity by half. A word on the inhibition: it is how much of the control response was suppressed. The efflux ratio is the permeability from basolateral to apical divided by that in the opposite direction, in the common usage. One may read the Papp A→B as the apparent permeability from the apical to the basolateral side of a cell layer. Usually Papp B→A stands for the apparent permeability from the basolateral to the apical side of a cell layer.

T2 sequence (P06276 whole entry): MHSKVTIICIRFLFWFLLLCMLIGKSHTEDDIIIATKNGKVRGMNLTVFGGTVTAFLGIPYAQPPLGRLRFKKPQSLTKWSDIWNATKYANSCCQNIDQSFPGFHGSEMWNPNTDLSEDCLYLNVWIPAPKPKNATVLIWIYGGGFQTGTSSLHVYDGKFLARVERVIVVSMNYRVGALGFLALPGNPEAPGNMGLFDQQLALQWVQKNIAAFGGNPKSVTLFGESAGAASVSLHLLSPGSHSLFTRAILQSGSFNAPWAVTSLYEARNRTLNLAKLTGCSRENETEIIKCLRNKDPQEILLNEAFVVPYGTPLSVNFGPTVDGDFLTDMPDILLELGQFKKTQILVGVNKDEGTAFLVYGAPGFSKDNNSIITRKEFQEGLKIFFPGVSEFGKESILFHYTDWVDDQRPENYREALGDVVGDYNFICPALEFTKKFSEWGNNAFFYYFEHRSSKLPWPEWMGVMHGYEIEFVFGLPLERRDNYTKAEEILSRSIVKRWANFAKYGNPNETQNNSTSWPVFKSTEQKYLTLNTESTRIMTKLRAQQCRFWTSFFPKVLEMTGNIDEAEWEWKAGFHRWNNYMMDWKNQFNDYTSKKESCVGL
Cholinesterases; ACHE & BCHE (Homo sapiens), sequence (P06276 whole entry, looked up): as the sequence (P06276 whole entry) above
Cholinesterases; ACHE & BCHE (Homo sapiens), sequence (P22303 whole entry, looked up): as the sequence (P22303 whole entry) above

With `COc1cc2cc(NC(=O)[C@H]3CCC[C@@H](NCc4ccccc4)C3)c(=O)oc2cc1OC`, at Acetylcholinesterase [1], the affinity corresponds to a Ki of 93.4 nM. For the same molecule, the figures for the IC50 on Cholinesterase [2] and on Acetylcholinesterase [3] were 2330 nM and 380 nM, respectively.
As to `COc1cc2cc(NC(=O)CCCNCc3ccccc3)c(=O)oc2cc1OC`, the IC50 on Cholinesterase [2] amounted to 181 nM; on Acetylcholinesterase [3] it was 748 nM.
`COc1cc2cc(NC(=O)C3CCN(Cc4ccccc4)CC3)c(=O)oc2cc1OC` yielded an inhibition on Cholinesterase [4] of 21%. Moreover, on Acetylcholinesterase [3], the IC50 turned out to be 223 nM.
Regarding `COc1cc2cc(NC(=O)[C@@H]3CCC[C@H](NCc4ccccc4)C3)c(=O)oc2cc1OC`, the Ratio IC50 in data set [5] is 730. This molecule showed a Ki at Acetylcholinesterase [1] of 19.1 nM. In addition, the values for the IC50 against Cholinesterase [2] and against Acetylcholinesterase [3] were 14100 nM and 19.2 nM, respectively.
For `COc1cc2cc(NC(=O)[C@H]3CCC[C@@H](NCc4ccccc4)C3)c(=O)oc2cc1OC` (racemic) [listing 1 of 2 here], the IC50 with MDCK-MDR1 was determined as 30000 nM; against Cholinesterase [2] it was 6250 nM; against Acetylcholinesterase [3], 36.5 nM. The viability at 24 h, 100 µM in data set [6] stood at 60%. Moreover, at Acetylcholinesterase [1], the Ki came out at 46.6 nM. For the same molecule, the efflux ratio at 2 h, 75 µM in data set [7] amounted to 0.22. Moreover, in [8], the viability at 2 h, up to 100 µM fell in the range of 80 to 90%. Besides, the Papp A→B at 2 h, 75 µM in data set [9] was determined as 37 ×10⁻⁶ cm/s. Moreover, the viability at 72 h, 100 µM in data set [10] worked out at 37%. Also, in data set [11], the Papp B→A at 2 h, 75 µM turned out to be 8.4 ×10⁻⁶ cm/s.
Consider `COc1cc2cc(NC(=O)[C@H]3CCC[C@@H](NCc4ccccc4)C3)c(=O)oc2cc1OC` (racemic) [listing 2 of 2 here], for which the Ratio Ki at Acetylcholinesterase [12] stood at 4.
Regarding `CN1C(=O)CN=C(c2ccccc2)c2cc(Cl)ccc21` [DIAZEPAM], in [7], the efflux ratio at 2 h, 75 µM came out at 0.7.
